ChEMBL document CHEMBL3871280, “Bis(N-amidinohydrazones) and N-(amidino)-N'-aryl-bishydrazones: New classes of antibacterial/antifungal agents” (Bioorg Med Chem, 2017)
≈ marks a conversion by molar mass, not a printed value.

Tests used:
Bacillus subtilis = test: Antibacterial activity against Bacillus subtilis 168; type: functional; settings: subsp. subtilis str. 168
Listeria monocytogenes = test: Antibacterial activity against Listeria monocytogenes ATCC 19115; type: functional
Staphylococcus aureus = test: Antibacterial activity against methicillin-resistant Staphylococcus aureus; type: functional
Method in brief: (§1)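 Values were set in μM and converted to μg/mL for presentation. Amikacin, ampicillin and ofloxacin served as positive controls.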

Enterococcus = test: Antibacterial activity against vancomycin-resistant Enterococcus; type: functional; method in brief: as §1
Acinetobacter baumannii = test: Antibacterial activity against Acinetobacter baumannii ATCC 19606; type: functional
Enterobacter cloacae = test: Antibacterial activity against Enterobacter cloacae ATCC 13047; type: functional; settings: subsp. cloacae ATCC 13047
Escherichia coli = test: Antibacterial activity against Escherichia coli MC1061; type: functional; method in brief: as §1
Klebsiella pneumoniae = test: Antibacterial activity against Klebsiella pneumoniae ATCC 27736; type: functional
Pseudomonas aeruginosa = test: Antibacterial activity against Pseudomonas aeruginosa ATCC 27853; type: functional
[1] = Antibacterial activity against Salmonella enterica ATCC 14028; type: functional
[2] = tested on: Mycolicibacterium smegmatis; test: Antimycobacterial activity against Mycobacterium smegmatis MC2 155; type: functional; settings: str. MC2 155; method in brief: as §1
Candida albicans = test: Antifungal activity against Candida albicans ATCC 1003; type: functional
[3] = Antifungal activity against fluconazole/itraconazole/voriconazole-resistant Candida albicans ATCC 1237; type: functional
[4] = Antifungal activity against fluconazole/itraconazole/voriconazole-susceptible Candida albicans ATCC 2310; type: functional
[5] = Antifungal activity against fluconazole/itraconazole/voriconazole-susceptible Candida albicans ATCC 2876; type: functional
[6] = Antifungal activity against fluconazole/itraconazole/voriconazole-resistant Candida albicans ATCC 10231; type: functional
[7] = Antifungal activity against fluconazole/itraconazole/voriconazole-resistant Candida albicans ATCC 64124; type: functional
[8] = Antifungal activity against fluconazole/itraconazole/voriconazole-resistant Candida albicans ATCC 90819; type: functional
[9] = Cytotoxicity against human A549 cells assessed as reduction in cell survival; type: toxicity, cell-based
[10] = Cytotoxicity against human BEAS2B cells assessed as reduction in cell survival; type: toxicity, cell-based; settings: beas-2b

Row | Structure (SMILES) | MIC (Bacillus subtilis) [µM] | MIC (Listeria monocytogenes) [µM] | MIC (Staphylococcus aureus) [µM] | MIC (Enterococcus) [µM] | MIC (Acinetobacter baumannii) [µM] | MIC (Enterobacter cloacae) [µM] | MIC (Escherichia coli) [µM] | MIC (Klebsiella pneumoniae) [µM] | MIC (Pseudomonas aeruginosa) [µM] | MIC [1] [µM] | MIC [2] [µM] | MIC (Candida albicans) [µM] | MIC [3] [µM] | MIC [4] [µM] | MIC [5] [µM] | MIC [6] [µM] | MIC [7] [µM] | MIC [8] [µM] | IC50 [9] [µg/mL] | IC50 [10] [µg/mL]
1 | NCC[C@H](O)C(=O)N[C@@H]1C[C@H](N)[C@@H](O[C@H]2O[C@H](CN)[C@@H](O)[C@H](O)[C@H]2O)[C@H](O)[C@H]1O[C@H]1O[C@H](CO)[C@@H](O)[C@H](N)[C@H]1O [AMIKACIN] | 3.9 to 15.6 (≈ 2.28 to 9.14 µg/mL) | 3.9 (≈ 2.28 µg/mL) | 31.3 (≈ 18.3 µg/mL) | 125 (≈ 73.2 µg/mL) | 31.3 (≈ 18.3 µg/mL) | 62.5 (≈ 36.6 µg/mL) | 31.3 (≈ 18.3 µg/mL) | 31.3 (≈ 18.3 µg/mL) | 62.5 (≈ 36.6 µg/mL) | 3.9 to 7.8 (≈ 2.28 to 4.57 µg/mL) | 15.6 (≈ 9.14 µg/mL) | – | – | – | – | – | – | – | – | –
2 | C/C(=N\NC(=N)N)c1ccc(-c2ccc(/C(C)=N/Nc3ccccc3Cl)cc2)cc1 | 62.5 to 125 (≈ 26.2 to 52.4 µg/mL) | 62.5 to 125 (≈ 26.2 to 52.4 µg/mL) | 125 (≈ 52.4 µg/mL) | 3.9 (≈ 1.63 µg/mL) | 62.5 (≈ 26.2 µg/mL) | 500 (≈ 209 µg/mL) | 500 (≈ 209 µg/mL) | 62.5 to 125 (≈ 26.2 to 52.4 µg/mL) | 500 (≈ 209 µg/mL) | 62.5 to 125 (≈ 26.2 to 52.4 µg/mL) | 500 (≈ 209 µg/mL) | 34.3 (≈ 14.4 µg/mL) | 34.3 (≈ 14.4 µg/mL) | 34.3 (≈ 14.4 µg/mL) | 34.3 (≈ 14.4 µg/mL) | 34.3 (≈ 14.4 µg/mL) | 68.7 (≈ 28.8 µg/mL) | 34.3 (≈ 14.4 µg/mL) | – | –
3 | C/C(=N\NC(=N)N)c1ccc(Oc2ccc(/C(C)=N/NC(=N)N)cc2)cc1.Cl.Cl | 125 | 62.5 | 125 | 3.9 | 62.5 | 250 | 125 | 62.5 | 62.5 | 125 | 125 to 250 | 17.8 | 17.8 | 17.8 | 8.9 | 17.8 | 17.8 | 17.8 | 3.9 | 2.9
4 | CC1COc2c(N3CCN(C)CC3)c(F)cc3c(=O)c(C(=O)O)cn1c23 (stereo not given) [OFLOXACIN] | ≤ 0.5 | 1 (≈ 0.361 µg/mL) | 1 (≈ 0.361 µg/mL) | 7.8 (≈ 2.82 µg/mL) | ≤ 0.5 | ≤ 0.5 | 3.9 to 7.8 (≈ 1.41 to 2.82 µg/mL) | 15.6 to 31.3 (≈ 5.64 to 11.3 µg/mL) | 3.9 (≈ 1.41 µg/mL) | 15.6 to 31.3 (≈ 5.64 to 11.3 µg/mL) | 15.6 (≈ 5.64 µg/mL) | – | – | – | – | – | – | – | – | –
5 | C[C@@H]1[C@H](O)[C@@H](C)/C=C/C=C/C=C/C=C/C=C/C=C/C=C/[C@H](O[C@@H]2O[C@H](C)[C@@H](O)[C@H](N)[C@@H]2O)C[C@@H]2O[C@](O)(C[C@@H](O)C[C@@H](O)[C@H](O)CC[C@@H](O)C[C@@H](O)CC(=O)O[C@H]1C)C[C@H](O)[C@H]2C(=O)O [AMPHOTERICIN B] | – | – | – | – | – | – | – | – | – | – | – | – | – | – | – | – | 2.1 to 4.2 (≈ 1.94 to 3.88 µg/mL) | – | 18.2 (≈ 19.7 µM) | 17.7 (≈ 19.2 µM)
6 | C/C(=N\NC(=N)N)c1ccc(/C(C)=N/NC(=N)N)cc1 | 250 (≈ 68.6 µg/mL) | 250 (≈ 68.6 µg/mL) | > 500 | 125 (≈ 34.3 µg/mL) | 500 (≈ 137 µg/mL) | > 500 | > 500 | 500 (≈ 137 µg/mL) | 250 (≈ 68.6 µg/mL) | 250 to 500 (≈ 68.6 to 137 µg/mL) | > 500 | > 90.1 | > 90.1 | > 90.1 | > 90.1 | > 90.1 | 90.1 (≈ 24.7 µg/mL) | > 90.1 | – | –
7 | CC1(C)S[C@@H]2[C@H](NC(=O)[C@H](N)c3ccccc3)C(=O)N2[C@H]1C(=O)O [AMPICILLIN] | > 250 | 250 (≈ 87.4 µg/mL) | 250 (≈ 87.4 µg/mL) | 250 (≈ 87.4 µg/mL) | > 250 | > 250 | > 250 | > 250 | > 250 | 250 (≈ 87.4 µg/mL) | > 250 | – | – | – | – | – | – | – | – | –
8 | N=C(N)N/N=C/c1ccc(-c2ccc(/C=N/Nc3ccc(Cl)cc3Cl)cc2)cc1 | > 500 | 7.8 (≈ 3.32 µg/mL) | 7.8 (≈ 3.32 µg/mL) | 7.8 (≈ 3.32 µg/mL) | > 500 | > 500 | > 500 | > 500 | > 500 | > 500 | 3.9 (≈ 1.66 µg/mL) | 16.8 (≈ 7.15 µg/mL) | 33.8 (≈ 14.4 µg/mL) | 16.8 (≈ 7.15 µg/mL) | 33.8 (≈ 14.4 µg/mL) | 16.8 (≈ 7.15 µg/mL) | 67.8 (≈ 28.8 µg/mL) | 67.8 (≈ 28.8 µg/mL) | – | –
